Assay [1] relates to WRL68. Description: Cytotoxicity against human WRL68 cells assessed as inhibition of cell proliferation after 72 hrs by MTT assay. The assay is classed as cell-based. Particulars: WRL68, 72 h. The method in brief: (§1)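 MTT antiproliferation screen across HCT-116, HepG2, A549 and HeLa tumour lines, with WRL-68 normal cells run in parallel.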
Background: Formazan colour is commonly taken as a measure of viable cells.

The subject of assay [2] is A549. Description: Cytotoxicity against human A549 cells assessed as inhibition of cell proliferation after 72 hrs by MTT assay. Particulars: A549, 72 h. The assay is classed as functional, cell-based. The method in brief: as §1
The subject of assay [3] is HepG2. The assay is described as follows: Cytotoxicity against human HepG2 cells assessed as inhibition of cell proliferation after 72 hrs by MTT assay. The assay is classed as functional, cell-based. Particulars: HepG2, 72 h. The method in brief: as §1
The subject of assay [4] is HCT-116. Description: Cytotoxicity against human HCT116 cells assessed as inhibition of cell proliferation after 72 hrs by MTT assay. The class given is functional, cell-based. The following applies: HCT-116, 72 h. A digest of the protocol: as §1
The test system of assay [5] is HeLa. The assay is described as follows: Cytotoxicity against human HeLa cells assessed as inhibition of cell proliferation after 72 hrs by MTT assay. The class given is functional, cell-based. The method in brief: as §1
For assay [6], the system named is HepG2. Description: Inhibition of V-ATPase in human HepG2 cells assessed as decrease in lysosomal pH at 60 nM after 48 hrs by LysoTracker Red staining-based confocal microscopic analysis relative to control. The class given is cell-based. A digest of the protocol: (§2)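 HepG2 cells stained with LysoTracker Red (pH-sensitive dye), then loaded sequentially with the agent. Test concentrations were 0, 15, 30 or 60 nM; diphyllin was used at 1 µM as positive control. Cells were exposed for 48 h, and lysosomal acidity was judged by red fluorescence on confocal microscopy versus untreated cells.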

The test system of assay [7] is HepG2. The assay is described as follows: Cytotoxicity against human HepG2 cells assessed as inhibition of cell viability at 15 to 60 nM after 24 to 72 hrs by MTT assay. The assay is classed as functional, cell-based. A digest of the protocol:
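HepG2 cells exposed to 0, 15, 30 or 60 nM for 24, 48 and 72 h; viability read by MTT.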

Assay [8] concerns HepG2. Description: Inhibition of V-ATPase in human HepG2 cells assessed as decrease in cytosolic pH at 15 to 60 nM after 24 to 48 hrs by BCECF-AM probe-based spectrofluorophotometric analysis. The assay is classed as cell-based.
The subject of assay [9] is HepG2. Description: Inhibition of V-ATPase in human HepG2 cells assessed as release of phosphate at 60 nM after 48 hrs by colorimetric assay relative to control; values are per cent of control.
Assay [10] relates to HepG2. The assay is described as follows: Inhibition of V-ATPase in human HepG2 cells assessed as release of phosphate at 30 nM after 48 hrs by colorimetric assay relative to control; values are per cent of control.
The test system of assay [11] is HepG2. Description: Inhibition of V-ATPase in human HepG2 cells assessed as decrease in lysosomal pH at 1 uM after 48 hrs by LysoTracker Red staining-based confocal microscopic analysis relative to control. The class given is cell-based. A digest of the protocol:
as §2

Assay [12] relates to HepG2. The assay is described as follows: Inhibition of V-ATPase in human HepG2 cells assessed as release of phosphate at 15 to 60 nM after 48 hrs by colorimetric assay. The assay is classed as cell-based. The method in brief:
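HepG2 cells treated 48 h with 0, 15, 30 or 60 nM, diphyllin as positive control. V-ATPase activity then measured using a commercial V-ATPase activity assay kit.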

Molecules are shown by their SMILES. pIC50: −log10 of the molar value. Activity calls are given as the source filed them. No cut-off for these calls is given here. Where only a bound is given, the exact number is not on record here.

Usually pIC50 stands for the negative decadic logarithm of the IC50, by convention in mol/L.

As for `COc1cc2c(O[C@@H]3OC[C@@H](OC)[C@H](OC)[C@H]3OCCCCCCN3CCC(O)CC3)c3c(c(-c4ccc5c(c4)OCO5)c2cc1OC)C(=O)OC3`, the pIC50 was < 6.70 in assay [1]; 7.64 in assay [2]; 7.52 in assay [3]; 7.66 in assay [4]; 7.49 in assay [5].

Regarding `COc1cc2c(O[C@@H]3OC[C@@H](OC)[C@H](OC)[C@H]3OCCCCCCN3CCN(C)CC3)c3c(c(-c4ccc5c(c4)OCO5)c2cc1OC)C(=O)OC3`, the negative-log IC50 (pIC50) is < 6.70 in [1]; 7.44 in [2]; 7.41 in assay [3]; 7.49 in assay [4]; 7.49 in [5].

Consider `COc1cc2c(O[C@@H]3OC[C@@H](OC)[C@H](OC)[C@H]3OCCCCCCCCN3CCN(C)CC3)c3c(c(-c4ccc5c(c4)OCO5)c2cc1OC)C(=O)OC3`, for which the pIC50 is < 6.70 in assay [1]; 7.60 in [2]; 7.41 in [3]; 7.96 in assay [4]; 7.04 in assay [5].

Consider `COc1cc2c(O[C@@H]3OC[C@@H](OC)[C@H](OC)[C@H]3OCCCCCCCN3CCN(C)CC3)c3c(c(-c4ccc5c(c4)OCO5)c2cc1OC)C(=O)OC3`, for which the negative logarithm of the IC50 (pIC50) was < 6.70 in assay [1]; 7.64 in assay [2]; 7.39 in [3]; 7.57 in assay [4]; 7.29 in assay [5].

In the case of `COc1cc2c(O[C@@H]3OC[C@@H](OC)[C@H](OC)[C@H]3OCCCCCCCN3CCOCC3)c3c(c(-c4ccc5c(c4)OCO5)c2cc1OC)C(=O)OC3`, the pIC50 in assay [1] is < 6.70; in assay [2], 7.64; in assay [3], 7.37; in assay [4] it was 7.55; in assay [5], 7.55.

Take `COc1cc2c(O[C@@H]3OC[C@@H](OC)[C@H](OC)[C@H]3OCCCCCCCCN3CCOCC3)c3c(c(-c4ccc5c(c4)OCO5)c2cc1OC)C(=O)OC3`: the pIC50 in assay [1] is < 6.70; in assay [2], 7.59; in assay [3], 7.59; in [4], 7.60; in assay [5], 7.35.

On to `COc1cc2c(O[C@@H]3OC[C@@H](OC)[C@H](OC)[C@H]3OCCCCCCCCN3CCN(CCO)CC3)c3c(c(-c4ccc5c(c4)OCO5)c2cc1OC)C(=O)OC3`, for which the negative-log IC50 (pIC50) in [1] was < 6.70; in [2], 7.54; in [3], 7.60; in assay [4] it was 7.57; in assay [5], 7.26.

`COc1cc2c(O[C@@H]3OC[C@@H](OC)[C@H](OC)[C@H]3OCCCCCCCN3CCN(CCO)CC3)c3c(c(-c4ccc5c(c4)OCO5)c2cc1OC)C(=O)OC3`: the negative logarithm of the IC50 (pIC50) in [1] was < 6.70; in assay [2] it was < 6.70; in assay [3], < 6.70; in assay [4], 7.54; in [5], < 6.70.

For `COc1cc2c(O[C@@H]3OC[C@@H](OC)[C@H](OC)[C@H]3OCCCCCCN3CCOCC3)c3c(c(-c4ccc5c(c4)OCO5)c2cc1OC)C(=O)OC3`, the inhibition entry in assay [6], in [7] and in assay [8] was “Active” in each case. For the same compound, the pIC50 in assay [1] is < 6.70; in assay [2], 7.59; in assay [3], 7.52; in [4], 7.68; in [5], 7.70. Also, the figures for the level, % of control in assay [9] and in assay [10] were 56% and 62%, respectively.

In the case of `COc1cc2c(O[C@@H]3OC[C@@H](OC)[C@H](OC)[C@H]3OCCCCCCCN3CCC(O)CC3)c3c(c(-c4ccc5c(c4)OCO5)c2cc1OC)C(=O)OC3`, the pIC50 is < 6.70 in assay [1]; < 6.70 in assay [2]; < 6.70 in assay [3]; 7.14 in assay [4]; < 6.70 in [5].

On to `COc1cc2c(O[C@@H]3OC[C@@H](OC)[C@H](OC)[C@H]3OCCCCCCN3CCN(CCO)CC3)c3c(c(-c4ccc5c(c4)OCO5)c2cc1OC)C(=O)OC3`, for which the negative logarithm of the IC50 (pIC50) in assay [1] is < 6.70; in assay [2], 7.72; in [3], 7.48; in [4], 7.64; in assay [5], 7.60.

On to `COc1cc2c(O)c3c(c(-c4ccc5c(c4)OCO5)c2cc1OC)C(=O)OC3`, for which the inhibition result in [11] and in assay [12] was “Active” in each case.

Regarding `COc1cc2c(O[C@@H]3OC[C@@H](OC)[C@H](OC)[C@H]3OCCCCCCCCN3CCCCC3)c3c(c(-c4ccc5c(c4)OCO5)c2cc1OC)C(=O)OC3`, the pIC50 in [1] was < 6.70; in [2], < 6.70; in [3], 7.28; in [4] it was 7.82; in assay [5] it was < 6.70.

As for `COc1cc2c(O[C@@H]3OC[C@@H](OC)[C@H](OC)[C@H]3OCCCCCCN3CCCCC3)c3c(c(-c4ccc5c(c4)OCO5)c2cc1OC)C(=O)OC3`, the pIC50 was < 6.70 in assay [1]; 7.59 in [2]; 7.47 in assay [3]; 7.64 in assay [4]; 7.44 in assay [5].

Consider `COc1cc2c(O[C@@H]3OC[C@@H](OC)[C@H](OC)[C@H]3OCCCCCCCCN3CCC(O)CC3)c3c(c(-c4ccc5c(c4)OCO5)c2cc1OC)C(=O)OC3`, for which the pIC50 was < 6.70 in assay [1]; 7.59 in assay [2]; < 6.70 in assay [3]; 7.92 in assay [4]; 7.00 in [5].

Regarding `COc1cc2c(O[C@@H]3OC[C@@H](OC)[C@H](OC)[C@H]3O)c3c(c(-c4ccc5c(c4)OCO5)c2cc1OC)C(=O)OC3` [CLEISTANTHIN], the pIC50 is < 6.70 in assay [1]; 8.40 in assay [2]; 8.10 in [3]; 9.00 in assay [4]; 7.72 in [5].

The values above are taken from ChEMBL document CHEMBL3596156, “Synthesis and bioevaluation of heterocyclic derivatives of Cleistanthin-A” (Bioorg Med Chem, 2015).
